Holding throughout (assay type): functional
Holding throughout (details): Homo sapiens

For one assay, the system named is CCRF-CEM. Kind of assay: The concentration of compound required for 50% cell growth inhibition which was expressed in logarithmic form was measured on CCRF-CEM cell lines of Leukemia. Summed up:
(§1)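 NCI 60-cell-line screen, sulforhodamine B assay. Cells grown in RPMI 1640 with 5% fetal bovine serum and 2 mM L-glutamine, seeded at 5000 to 40 000 cells/well, and incubated 24 h before drug. Drug exposure lasted 48 h. Cells were then TCA-fixed, stained with 0.4% (w/v) SRB in 1% acetic acid, and the stain solubilized in 10 mM Tris base for absorbance reading. GI50 taken from dose-response curves.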

In another assay the test system is COLO 205. As to the kind of experiment: The concentration of compound required for 50% cell growth inhibition which was expressed in logarithmic form was measured on COLO 205 cell lines of colon cancer. The gist of the method:
as §1

The next assay deals with HCT-15. Kind of assay: The concentration of compound required for 50% cell growth inhibition which was expressed in logarithmic form was measured on HCT-15 cell lines of colon cancer. Summed up:
as §1

The test system of another assay is HCT-116. As to the kind of experiment: The concentration of compound required for 50% cell growth inhibition which was expressed in logarithmic form was measured on […] cell lines of colon cancer. Summed up: as §1
For a further assay, the system named is HCC 2998. As to the kind of experiment: The concentration of compound required for 50% cell growth inhibition which was expressed in logarithmic form was measured on HCC2998 cell lines of colon cancer. Summed up: as §1
In another assay the test system is HT-29. Kind of assay: The concentration of compound required for 50% cell growth inhibition which was expressed in logarithmic form was measured on HT-29 cell lines of colon cancer. The gist of the method: as §1
A further assay deals with KM12. Kind of assay: The concentration of compound required for 50% cell growth inhibition which was expressed in logarithmic form was measured on KM12 cell lines of colon cancer. The gist of the method:
as §1

The next assay concerns M14. Kind of assay: The concentration of compound required for 50% cell growth inhibition which was expressed in logarithmic form was measured on M14 cell lines of Melanoma. The gist of the method: as §1
The subject of the next assay is MOLT-4. Kind of assay: The concentration of compound required for 50% cell growth inhibition which was expressed in logarithmic form was measured on MOLT-4 cell lines of Leukemia. The gist of the method: as §1
The next assay deals with Malme-3M. As to the kind of experiment: The concentration of compound required for 50% cell growth inhibition which was expressed in logarithmic form was measured on MALME-3M cell lines of Melanoma. Summed up: as §1
The next assay has as its system SK-MEL-2. Kind of assay: The concentration of compound required for 50% cell growth inhibition which was expressed in logarithmic form was measured on SK-MEL-2 cell lines of Melanoma. Summed up: as §1
A further assay has as its system SW-620. As to the kind of experiment: The concentration of compound required for 50% cell growth inhibition which was expressed in logarithmic form was measured on SW-620 cell lines of colon cancer. The gist of the method: as §1
For another assay, the system named is SK-MEL-5. Kind of assay: The concentration of compound required for 50% cell growth inhibition which was expressed in logarithmic form was measured on SK-MEL-5 cell lines of Melanoma. The gist of the method: as §1
Another assay deals with SK-MEL-28. Kind of assay: The concentration of compound required for 50% cell growth inhibition which was expressed in logarithmic form was measured on SK-MEL-28 cell lines of Melanoma. Summed up: as §1
A further assay relates to UACC-257. Kind of assay: The concentration of compound required for 50% cell growth inhibition which was expressed in logarithmic form was measured on UACC-257 cell lines of Melanoma. The gist of the method:
as §1

In a further assay the test system is UACC-62. Kind of assay: The concentration of compound required for 50% cell growth inhibition which was expressed in logarithmic form was measured on UACC-62 cell lines of Melanoma. Summed up:
as §1

Another assay relates to RPMI-8226. Kind of assay: The concentration of compound required for 50% cell growth inhibition which was expressed in logarithmic form was measured on RPMI-8226 cell lines of Leukemia. Summed up: as §1
The subject of a further assay is HL-60. Kind of assay: The concentration of compound required for 50% cell growth inhibition which was expressed in logarithmic form was measured on HL-60(TB) cell lines of Leukemia. Summed up: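 NCI 60-line screen, sulforhodamine B read-out. Lines grown in RPMI 1640 with 5% fetal bovine serum and 2 mM L-glutamine, seeded at 5000–40 000 cells/well and left 24 h before drug. Drug exposure 48 h, then TCA fixation, 0.4% (w/v) SRB staining in 1% acetic acid, solubilization in 10 mM unbuffered Tris base and absorbance reading. GI50 reported as log value.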

A further assay concerns K562. Kind of assay: The concentration of compound required for 50% cell growth inhibition which was expressed in logarithmic form was measured on K-562 cell lines of Leukemia. Summed up: as §1

Each structure is given as a SMILES string. Where only a bound is given, the exact number is not on record here.

The term GI50 denotes the concentration that inhibits growth by half. High values mean lower sensitivity of the cells, low ones greater sensitivity of the cells. Consider `CN(CCNc1ccc2ncn3c4ccccc4c(=O)c1c23)CCNc1ccc2ncn3c4ccccc4c(=O)c1c23`, for which the GI50 was 95.5 µM in the assay on CCRF-CEM; 22.4 µM in the assay on COLO 205; 27.5 µM with HCT-15; 2.24 µM with HCT-116; 25.1 µM in the assay with HCC 2998; 4.37 µM in the assay with HT-29. The GI50 with KM12 is 2.69 µM; with M14, 4.07 µM; with MOLT-4, 58.9 µM; with Malme-3M it was 13.2 µM; with SK-MEL-2, 27.5 µM; in the assay with SW-620, 11.2 µM. Moreover, the GI50 in the assay on SK-MEL-5 is 5.89 µM; in the assay with SK-MEL-28 it was 2.82 µM; with UACC-257, 8.13 µM; in the assay on UACC-62, 21.9 µM; in the assay on RPMI-8226 it was 28.2 µM; in the assay on HL-60 it was more than 100 µM. For the same molecule, the GI50 in the assay on K562 is 28.2 µM.
With `CN(CCCN)CCCNc1ccc2ncn3c4ccccc4c(=O)c1c23`, the GI50 was 0.347 µM in the assay on CCRF-CEM; 1.15 µM with COLO 205; 3.47 µM with HCT-15; 0.661 µM with HCT-116; 1.35 µM in the assay with HCC 2998; 0.631 µM in the assay on HT-29. Also, the GI50 in the assay on KM12 is 1.07 µM; in the assay on M14, 1.78 µM; with MOLT-4, 0.355 µM; with Malme-3M, 1.62 µM; in the assay with SK-MEL-2, 1.45 µM; in the assay on SW-620 it was 0.631 µM. Also, the GI50 is 1.55 µM in the assay on SK-MEL-5; 1.55 µM with SK-MEL-28; 1.78 µM in the assay with UACC-257; 1.62 µM in the assay on UACC-62; 1.15 µM in the assay on RPMI-8226; 0.282 µM in the assay with HL-60. The GI50 in the assay with K562 was 0.813 µM.
For the molecule `CN(CCCNc1ccc2ncn3c4ccccc4c(=O)c1c23)CCCNc1ccc2ncn3c4ccc(C(C)(C)C)cc4c(=O)c1c23`, the GI50 in the assay on CCRF-CEM is 6.92 µM; with COLO 205, 1.74 µM; in the assay on HCT-15 it was 1.78 µM; in the assay with HCT-116, 1.23 µM; with HCC 2998, 1.7 µM; in the assay with HT-29 it was 1.58 µM. Moreover, the GI50 in the assay on KM12 is 1.55 µM; with M14 it was 2.04 µM; in the assay on MOLT-4, 3.09 µM; with Malme-3M, 1.74 µM; in the assay with SK-MEL-2 it was 1.58 µM; in the assay with SW-620, 1.29 µM. For the same molecule, the GI50 with SK-MEL-5 is 1.7 µM; in the assay on SK-MEL-28, 1.82 µM; with UACC-257 it was 1.45 µM; with UACC-62 it was 1.91 µM; with RPMI-8226, 2.88 µM; in the assay with HL-60, 4.79 µM. The GI50 with K562 is 0.724 µM.
As for `CN(CCCNc1ccc2ncn3c4ccccc4c(=O)c1c23)CCCNc1ccc2ncn3c4ccccc4c(=O)c1c23`, the GI50 in the assay on CCRF-CEM is less than 0.01 µM; in the assay with COLO 205, 0.501 µM; with HCT-15 it was 0.316 µM; with HCT-116, less than 0.01 µM; in the assay on HCC 2998, 0.0933 µM; with HT-29, 0.0166 µM. Besides, the GI50 with KM12 is 0.295 µM; with M14, more than 100 µM; in the assay on MOLT-4 it was less than 0.01 µM; in the assay on Malme-3M it was 0.776 µM; in the assay with SK-MEL-2, 13.8 µM; in the assay with SW-620, less than 0.01 µM. The GI50 was 12.9 µM with SK-MEL-5; more than 100 µM in the assay with SK-MEL-28; more than 100 µM in the assay on UACC-257; 8.13 µM in the assay with UACC-62; 0.145 µM in the assay with RPMI-8226; 0.0447 µM in the assay with HL-60. The molecule further showed a 50% growth inhibitory concentration (GI50) in the assay on K562 of less than 0.01 µM.
Take `CN(CCCNc1ccc2ncn3c4ccccc4c(=O)c1c23)CCCNc1ccc2nnn3c4ccccc4c(=O)c1c23`: the GI50 in the assay on CCRF-CEM was 5.01 µM; in the assay on COLO 205, 0.372 µM; in the assay with HCT-15, 0.0479 µM; in the assay with HCT-116 it was less than 0.01 µM; with HT-29, less than 0.01 µM; in the assay with KM12, 0.0309 µM. The 50% growth inhibitory concentration (GI50) in the assay on M14 is more than 100 µM; in the assay with MOLT-4 it was more than 100 µM; with Malme-3M, 12 µM; in the assay on SK-MEL-2, 51.3 µM; in the assay with SW-620, less than 0.01 µM; in the assay with SK-MEL-5 it was 17 µM. Moreover, the GI50 is 44.7 µM in the assay with SK-MEL-28; more than 100 µM in the assay on UACC-257; 38 µM in the assay on UACC-62; 10.2 µM with HL-60; 17.8 µM in the assay on K562.
